# Measurements gathered from unrelated publications.
SMILES,system,conditions,Vd
CC[C@H](C)[C@@H]1NC(=O)[C@@](C)(NC(=O)[C@H](CCCNC(=N)N)NC(=O)[C@H](CC(C)C)NC(=O)[C@@H](NC(=O)[C@H](CCC(N)=O)NC(=O)[C@H](CC(C)C)NC(C)=O)[C@@H](C)O)CCCC=CCCC[C@@](C)(C(=O)N[C@@H](CC(C)C)C(=O)N[C@@H](Cc2ccc3ccccc3c2)C(N)=O)NC(=O)[C@H](CCCNC(=N)N)NC(=O)[C@H](CCC(N)=O)NC1=O,"male BALB/c mouse, plasma","intravenous, 5 mg/kg",0.0692 L/kg
COc1ccc2nccc(N3CCc4c(cc(Cn5ccnc5)cc4-c4cn(C)nc4C(F)(F)F)C3=O)c2c1,"male CD-1 mouse, plasma","intravenous, 3 mg/kg",1 L/kg
CN1CCN(CC2CCN(c3nccc4[nH]c(-c5cc(F)cc(F)c5)nc34)CC2)CC1,"BALB/c mouse, blood","intravenous, 2 mg/kg",37 L/kg
CCc1cc(C(=O)NC)c2nccc(N3CCc4c(cc(Cn5ccnc5)cc4-c4cn(C)nc4C(F)(F)F)C3=O)c2c1,"male CD-1 mouse, plasma","intravenous, 3 mg/kg",0.4 L/kg
COc1ccc(C(O)COc2ccc(-c3csc(-c4ccc(OCC(O)c5ccc(OC)c(OC)c5)cc4)n3)cc2)cc1OC (stereo not drawn),"C57BL/6 mouse, plasma","intravenous, 3 mg/kg",1.5 L/kg
COc1nc(-c2cc(C)c(N[C@@H](C)c3cc(F)cc(F)c3)nn2)ccc1-n1cnc(C)c1,"male CD-1 mouse, plasma","intravenous, 1 mg/kg, single dose",2.1 L/kg
C=CC(=O)N1CC2CC(n3nc(-c4ccc(C(=O)Nc5ccccn5)cc4)c4c(N)ncnc43)CC2C1 (stereo not drawn),"male BALB/c mouse, plasma","intravenous, 1 mg/kg",0.67 L/kg
Cc1ccc2cncc(N3CCc4c(cc(Cn5ccnc5)cc4-c4cn(C)nc4C(F)(F)F)C3=O)c2c1,"male CD-1 mouse, plasma","intravenous, 3 mg/kg",0.8 L/kg
CC(C)(C)c1ccc(O)c(CN(Cc2cc(C(C)(C)C)ccc2O)C2CCC(NC(N)=O)CC2)c1 (stereo not drawn),"male C57BL/6 mouse, plasma","intraperitoneal, 5 mg/kg, single dose",2.4 L
COc1nc(-c2cc(C)c(N[C@@H](C)c3c(F)cc(F)cc3F)nn2)ccc1-n1cnc(C)c1,"male CD-1 mouse, plasma","intravenous, 1 mg/kg, single dose",1.52 L/kg
CNCCN(C)c1cc(C#N)cc(CCc2cc(C)cc(N)n2)c1,"male BALB/c mouse, brain","intravenous, 2 mg/kg",44 L/kg
COc1cc(C2Oc3cc([C@H]4Oc5cc(O)cc(O)c5C(=O)[C@@H]4O)ccc3OC2CO)ccc1O (stereo partly drawn),"male CD-1 mouse, plasma","intravenous, 2 mg/kg",2.51 L/kg
